For one series, the system named is CYP. As to the kind of experiment: CYP inhibition profile. Format: in vitro ADME.
Another series has as its target T1, GlyT1 (Homo sapiens, UniProt P48067).
T1 sequence (P48067 1-706): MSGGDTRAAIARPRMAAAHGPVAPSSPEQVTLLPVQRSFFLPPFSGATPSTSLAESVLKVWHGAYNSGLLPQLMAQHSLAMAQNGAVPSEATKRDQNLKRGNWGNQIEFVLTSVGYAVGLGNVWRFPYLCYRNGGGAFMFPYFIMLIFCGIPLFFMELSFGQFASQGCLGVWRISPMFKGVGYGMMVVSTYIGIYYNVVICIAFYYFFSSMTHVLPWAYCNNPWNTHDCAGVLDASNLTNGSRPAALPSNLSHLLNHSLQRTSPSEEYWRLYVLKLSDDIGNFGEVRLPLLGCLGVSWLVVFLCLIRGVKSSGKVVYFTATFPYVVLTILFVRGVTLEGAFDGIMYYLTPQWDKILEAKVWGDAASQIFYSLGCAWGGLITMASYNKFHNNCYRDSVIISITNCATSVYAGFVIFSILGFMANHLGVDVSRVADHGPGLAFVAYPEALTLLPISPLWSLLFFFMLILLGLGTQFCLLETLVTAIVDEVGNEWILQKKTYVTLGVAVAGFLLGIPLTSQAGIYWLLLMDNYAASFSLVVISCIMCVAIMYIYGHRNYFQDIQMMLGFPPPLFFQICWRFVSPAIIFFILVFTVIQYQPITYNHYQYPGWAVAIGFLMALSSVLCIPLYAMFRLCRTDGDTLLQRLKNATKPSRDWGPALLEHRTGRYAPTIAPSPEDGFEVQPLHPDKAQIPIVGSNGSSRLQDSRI
Description: Enzyme kinetics of [14C]-glycine transport. The format is biochemical. As to conditions: [14C]-glycine transport kinetics; 120 nM 12b in Fig. 3. The method in brief: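 Saturation curves of [14C]-glycine transport were run with either vehicle or 120 nM test compound. Inhibition mode relative to glycine was assessed from an Eadie-Hoffstee plot of the transport data.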

These results are taken from publication PMC3951244 (Bioorganic & medicinal chemistry letters, 2014).

Structures are written as SMILES.

In the series on CYP, `Cn1cnc(S(=O)(=O)N2CC3CCC(NC(=O)c4ccc(Cl)cc4Cl)C3C2)c1` (stereo not drawn) [Compound 12a] registered a 50% inhibitory concentration (IC50) of more than 10 µM. `Cn1cnc(S(=O)(=O)N2CC3CCC(NC(=O)c4ccccc4C(F)(F)F)C3C2)c1` (stereo not drawn) [Compound 12b]: on GlyT1, the “Mechanism of GlyT1 inhibition with respect to glycine” value is recorded as “competitively inhibits”.

In the series with CYP, `Cn1cnc(S(=O)(=O)N2CC(C(NC(=O)c3ccc(Cl)cc3Cl)c3ccccn3)C2)c1` (stereo not drawn) [Compound 27c] registered an IC50 of more than 10 µM.

As usually defined, the IC50 is the point on the concentration scale where inhibition reaches its midpoint. Read a high IC50 as a need for much substance.
